Data taken from ChEMBL document CHEMBL5303300, “EUbOPEN Chemogenomics Library - Multiplex” (2023).
Several values for one entry are separate records, joined by “and”; a condition that tells them apart may be missing. Identical values can stand only once.

Tested on: U2OS
Experiment: Multiplex assay against U2OS
Format: toxicity, cell-based
Details: human, number of replicates 2
Method in brief: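 Cells were classed with CellPathfinder machine-learning gating, first as Hoechst high-intensity objects or normal cells, then (normal cells) as healthy, pyknosed or fragmented nuclei, and finally (pyknosed cells) as mitotic or apoptotic. Staining of live cells at seeding used Hoechst33342, BioTracker Green Microtubule Cytoskeleton Dye, MitoTracker Red and Annexin V Alexa Fluor 680, with imaging on a CQ1 microscope at 37°C and 5% CO2 after compound addition. Tubulin, mitochondrial-mass and membrane-permeability phenotypes are per cents of healthy-nucleus cells.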

[1] = 12 h, 1 µM, compound concentration 1 uM
[2] = 12 h, 10 µM, compound concentration 10 uM
[3] = 24 h, 1 µM, compound concentration 1 uM
[4] = 24 h, 10 µM, compound concentration 10 uM
[5] = 48 h, 1 µM, compound concentration 1 uM
[6] = 48 h, 10 µM, compound concentration 10 uM

## O=C1NC(=NCc2cccs2)SC1=Cc1ccc2ncccc2c1
[1]
  Population Apoptotic (%): 100% and 60%
  Population Healthy Nuclei (%): 68% and 89%
  Population Hoechst High Intensity Objects (%): 0%
  Population Membrane Permeable-Phenotype (%): 0% and 1%
  Population Mitochondria Different-Phenotype (%): 0% and 1%
  Population Normal (%): 100%
  Population Pyknosed Nuclei (%): 9% and 6%
  Population Tubulin-Different-Phenotype (%): 59% and 88%
[2]
  Population Apoptotic (%): 71% and 81%
  Population Healthy Nuclei (%): 57% and 85%
  Population Hoechst High Intensity Objects (%): 0%
  Population Membrane Permeable-Phenotype (%): 5% and 7%
  Population Mitochondria Different-Phenotype (%): 0% and 4%
  Population Mitotic Cells (%): 28% and 18%
  Population Normal (%): 100%
  Population Pyknosed Nuclei (%): 21% and 8%
  Population Tubulin-Different-Phenotype (%): 31% and 33%
[3]
  Population Apoptotic (%): 63% and 61%
  Population Fragmented Nuclei (%): 11% and 4%
  Population Healthy Nuclei (%): 66% and 89%
  Population Hoechst High Intensity Objects (%): 0%
  Population Membrane Permeable-Phenotype (%): 5% and 0%
  Population Mitochondria Different-Phenotype (%): 0%
  Population Mitotic Cells (%): 36% and 38%
  Population Normal (%): 100%
  Population Tubulin-Different-Phenotype (%): 67% and 82%
[4]
  Population Apoptotic (%): 100% and 75%
  Population Healthy Nuclei (%): 56% and 79%
  Population Hoechst High Intensity Objects (%): 0%
  Population Membrane Permeable-Phenotype (%): 0% and 3%
  Population Mitochondria Different-Phenotype (%): 0% and 4%
  Population Mitotic Cells (%): 0% and 25%
  Population Normal (%): 100%
  Population Pyknosed Nuclei (%): 26% and 15%
  Population Tubulin-Different-Phenotype (%): 26% and 41%
[5]
  Population Apoptotic (%): 92% and 73%
  Population Healthy Nuclei (%): 57% and 88%
  Population Hoechst High Intensity Objects (%): 0%
  Population Membrane Permeable-Phenotype (%): 4% and 2%
  Population Mitochondria Different-Phenotype (%): 0%
  Population Normal (%): 100%
  Population Tubulin-Different-Phenotype (%): 70% and 90%
[6]
  Population Apoptotic (%): 84%
  Population Fragmented Nuclei (%): 17% and 12%
  Population Healthy Nuclei (%): 36% and 60%
  Population Hoechst High Intensity Objects (%): 2% and 0%
  Population Membrane Permeable-Phenotype (%): 6% and 4%
  Population Mitotic Cells (%): 15%
  Population Normal (%): 97% and 100%
  Population Pyknosed Nuclei (%): 46% and 26%
  Population Tubulin-Different-Phenotype (%): 60% and 55%

## CCN1C(=O)N(c2c(F)c(OC)cc(OC)c2F)Cc2cnc3[nH]c(CN4CCOCC4)cc3c21 [PEMIGATINIB]
[1]
  Population Apoptotic (%): 83% and 63%
  Population Fragmented Nuclei (%): 7% and 3%
  Population Healthy Nuclei (%): 82% and 90%
  Population Hoechst High Intensity Objects (%): 0%
  Population Membrane Permeable-Phenotype (%): 0% and 1%
  Population Mitochondria Different-Phenotype (%): 0% and 1%
  Population Mitotic Cells (%): 16% and 36%
  Population Normal (%): 100%
  Population Pyknosed Nuclei (%): 9% and 5%
  Population Tubulin-Different-Phenotype (%): 64% and 80%
[2]
  Population Apoptotic (%): 33% and 74%
  Population Healthy Nuclei (%): 45% and 78%
  Population Hoechst High Intensity Objects (%): 0%
  Population Membrane Permeable-Phenotype (%): 0% and 5%
  Population Mitochondria Different-Phenotype (%): 0%
  Population Mitotic Cells (%): 66% and 25%
  Population Normal (%): 100%
  Population Pyknosed Nuclei (%): 29% and 15%
  Population Tubulin-Different-Phenotype (%): 64% and 52%
[3]
  Population Apoptotic (%): 54% and 90%
  Population Fragmented Nuclei (%): 6% and 2%
  Population Healthy Nuclei (%): 81% and 89%
  Population Hoechst High Intensity Objects (%): 0%
  Population Membrane Permeable-Phenotype (%): 1% and 2%
  Population Mitochondria Different-Phenotype (%): 0% and 2%
  Population Normal (%): 100% and 99%
  Population Pyknosed Nuclei (%): 12% and 7%
  Population Tubulin-Different-Phenotype (%): 66% and 78%
  Total Cell Count: 91 and 271
[4]
  Population Apoptotic (%): 80% and 78%
  Population Fragmented Nuclei (%): 14% and 6%
  Population Healthy Nuclei (%): 48% and 72%
  Population Hoechst High Intensity Objects (%): 0% and 1%
  Population Membrane Permeable-Phenotype (%): 0% and 5%
  Population Mitochondria Different-Phenotype (%): 0% and 4%
  Population Mitotic Cells (%): 20% and 21%
  Population Normal (%): 100% and 98%
  Population Pyknosed Nuclei (%): 37% and 21%
  Population Tubulin-Different-Phenotype (%): 69% and 56%
[5]
  Population Apoptotic (%): 50% and 76%
  Population Fragmented Nuclei (%): 8% and 2%
  Population Healthy Nuclei (%): 80% and 89%
  Population Hoechst High Intensity Objects (%): 0%
  Population Membrane Permeable-Phenotype (%): 0% and 1%
  Population Mitochondria Different-Phenotype (%): 0%
  Population Mitotic Cells (%): 50% and 23%
  Population Normal (%): 100% and 99%
  Population Pyknosed Nuclei (%): 10% and 8%
  Population Tubulin-Different-Phenotype (%): 72% and 82%
[6]
  Population Apoptotic (%): 86% and 82%
  Population Fragmented Nuclei (%): 11% and 6%
  Population Healthy Nuclei (%): 25% and 60%
  Population Hoechst High Intensity Objects (%): 0%
  Population Membrane Permeable-Phenotype (%): 0% and 7%
  Population Mitochondria Different-Phenotype (%): 0% and 5%
  Population Mitotic Cells (%): 13% and 17%
  Population Normal (%): 100% and 99%
  Population Pyknosed Nuclei (%): 63% and 33%
  Population Tubulin-Different-Phenotype (%): 44% and 60%

## CS(=O)(=O)c1ccc(C(=O)Nc2cc(F)c(F)c(COc3cc(F)c(Br)cc3CN3CC[C@H](O)C3)c2)c(Cl)c1.O=CO
[1]
  Population Apoptotic (%): 71% and 68%
  Population Hoechst High Intensity Objects (%): 0%
  Population Normal (%): 100%
[2]
  Population Apoptotic (%): 51% and 52%
  Population Healthy Nuclei (%): 28%
  Population Hoechst High Intensity Objects (%): 0%
  Population Normal (%): 99% and 100%
[3]
  Population Apoptotic (%): 60% and 78%
  Population Hoechst High Intensity Objects (%): 0%
  Population Normal (%): 100%
[4]
  Population Apoptotic (%): 88% and 86%
  Population Hoechst High Intensity Objects (%): 0%
  Population Normal (%): 100% and 99%
[5]
  Population Apoptotic (%): 60% and 89%
  Population Healthy Nuclei (%): 85%
  Population Hoechst High Intensity Objects (%): 1% and 0%
  Population Normal (%): 98% and 100%
[6]
  Population Apoptotic (%): 98% and 90%
  Population Healthy Nuclei (%): 14% and 6%
  Population Hoechst High Intensity Objects (%): 1% and 3%
  Population Normal (%): 98% and 96%
